Tests used:
[1] = target: Leucine-rich repeat serine/threonine-protein kinase 2 (Homo sapiens, UniProt Q5S007, G2019S); test: Inhibition of recombinant human GST-tagged LRRK2 G2019S mutant catalytic domain (970 to 2527 residues) expressed in baculovirus expression system by radiometric assay
[2] = target: AMP-activated protein kinase, AMPK (Homo sapiens) (UniProt P54646+O43741+P54619+Q9UGJ0+Q9Y478+Q13131+Q9UGI9); test: Inhibition of AMPK (unknown origin) at 10 uM relative to control; type: protein-complex assay
Procedure, shortened: (§1)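 Single-point screen of each compound against a panel of 59 protein kinases, at 1 or 10 μM. The panel data are also summarised as a rescaled geometric mean selectivity score.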

[3] = target: T1, Serine/threonine-protein kinase Sgk1 (Homo sapiens) (UniProt O00141); test: Inhibition of SGK1 (unknown origin) at 10 uM relative to control
T1 sequence (whole entry): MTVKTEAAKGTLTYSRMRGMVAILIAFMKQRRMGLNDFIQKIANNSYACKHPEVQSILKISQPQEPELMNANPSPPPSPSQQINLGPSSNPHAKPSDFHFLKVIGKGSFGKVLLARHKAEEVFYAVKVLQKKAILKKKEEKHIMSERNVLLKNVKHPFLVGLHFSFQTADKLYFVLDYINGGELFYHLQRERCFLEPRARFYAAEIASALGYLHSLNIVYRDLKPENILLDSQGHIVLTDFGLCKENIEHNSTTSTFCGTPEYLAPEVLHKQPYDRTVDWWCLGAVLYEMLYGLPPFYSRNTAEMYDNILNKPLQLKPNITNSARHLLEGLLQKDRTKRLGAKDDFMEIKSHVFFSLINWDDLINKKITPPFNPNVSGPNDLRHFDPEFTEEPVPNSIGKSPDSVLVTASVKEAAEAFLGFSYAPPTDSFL
Procedure, shortened: (§2)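 Single-concentration screen across a panel of 59 protein kinases, with each compound tested at one fixed concentration. The read-out is residual kinase activity relative to control. Panel results are also condensed into a rescaled geometric mean (RGM) selectivity score.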

[4] = target: Rho-associated protein kinase 2 (Homo sapiens) (UniProt O75116); test: Inhibition of ROCK2 (unknown origin) at 10 uM relative to control
Procedure, shortened: (§3)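 Single-concentration screen of each compound against a 59-protein-kinase panel, run at 10 µM or 1 µM. Activity relative to control is shown as a heat map across the panel.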

[5] = target: Calcium/calmodulin-dependent protein kinase type 1 (Homo sapiens) (UniProt Q14012); test: Inhibition of CAMK1 (unknown origin) at 10 uM relative to control; procedure, shortened: as §1
[6] = target: Fibroblast growth factor receptor 1 (Homo sapiens) (UniProt P11362); test: Inhibition of FGFR1 (unknown origin) at 10 uM relative to control; procedure, shortened: as §1
[7] = target: Serine/threonine-protein kinase PAK 4 (Homo sapiens) (UniProt O96013); test: Inhibition of PAK4 (unknown origin) at 10 uM relative to control; procedure, shortened: as §3
[8] = target: Ribosomal protein S6 kinase alpha-5 (Homo sapiens) (UniProt O75582); test: Inhibition of MSK1 (unknown origin) at 10 uM relative to control; procedure, shortened: as §3
[9] = target: Homeodomain-interacting protein kinase 2 (Homo sapiens) (UniProt Q9H2X6); test: Inhibition of HIPK2 (unknown origin) at 10 uM relative to control; procedure, shortened: as §1
[10] = target: Ribosomal protein S6 kinase alpha-1 (Homo sapiens) (UniProt Q15418); test: Inhibition of RSK1 (unknown origin) at 10 uM relative to control; procedure, shortened: as §3
[11] = target: CDK2/Cyclin A2 (Homo sapiens) (UniProt P24941+P20248); test: Inhibition of CDK2/cyclinA (unknown origin) at 10 uM relative to control; type: protein-complex assay; procedure, shortened: as §1
[12] = target: Aurora kinase B (Homo sapiens) (UniProt Q96GD4); test: Inhibition of Aurora B (unknown origin) at 10 uM relative to control; procedure, shortened: as §1
[13] = target: Mitogen-activated protein kinase 1 (Homo sapiens) (UniProt P28482); test: Inhibition of ERK2 (unknown origin) at 10 uM relative to control; procedure, shortened: as §1
[14] = target: Insulin-like growth factor 1 receptor (Homo sapiens) (UniProt P08069); test: Inhibition of IGF1R (unknown origin) at 10 uM relative to control; procedure, shortened: as §1
[15] = target: Mitogen-activated protein kinase 8 (Homo sapiens) (UniProt P45983); test: Inhibition of JNK1 (unknown origin) at 10 uM relative to control; procedure, shortened: as §1
[16] = target: Proto-oncogene tyrosine-protein kinase Src (Homo sapiens) (UniProt P12931); test: Inhibition of Src (unknown origin) at 10 uM relative to control; procedure, shortened: as §2
[17] = target: T2, MAP kinase-activated protein kinase 5 (Homo sapiens) (UniProt Q8IW41); test: Inhibition of PRAK (unknown origin) at 10 uM relative to control; procedure, shortened: as §3
T2 sequence (whole entry): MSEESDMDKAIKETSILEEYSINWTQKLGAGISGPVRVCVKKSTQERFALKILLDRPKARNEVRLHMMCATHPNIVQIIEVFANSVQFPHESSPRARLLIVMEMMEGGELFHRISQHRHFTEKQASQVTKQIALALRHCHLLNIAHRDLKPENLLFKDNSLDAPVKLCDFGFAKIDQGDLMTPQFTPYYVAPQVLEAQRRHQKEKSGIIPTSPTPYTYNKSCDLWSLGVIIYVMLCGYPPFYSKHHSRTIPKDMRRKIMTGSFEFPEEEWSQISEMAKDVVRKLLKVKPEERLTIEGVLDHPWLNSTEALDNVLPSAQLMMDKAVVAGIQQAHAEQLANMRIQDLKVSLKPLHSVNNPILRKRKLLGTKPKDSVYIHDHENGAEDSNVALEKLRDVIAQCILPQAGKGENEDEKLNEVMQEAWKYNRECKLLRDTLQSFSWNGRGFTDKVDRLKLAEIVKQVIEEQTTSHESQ

[18] = target: 3-phosphoinositide-dependent protein kinase 1 (Homo sapiens) (UniProt O15530); test: Inhibition of PDK1 (unknown origin) at 10 uM relative to control
[19] = Stability in human liver microsomes assessed as compound turnover rate measured after 40 mins; type: ADME, Microsome; settings: read-out: Drug metabolism
Procedure, shortened: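 In vitro incubation of compound with liver microsomes: human (HLM) for 40 min, mouse (MLM) for 30 min. Reported as % turnover of parent compound.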

Homeodomain-interacting protein kinase 2 (Homo sapiens), sequence (Q9H2X6 whole entry, looked up): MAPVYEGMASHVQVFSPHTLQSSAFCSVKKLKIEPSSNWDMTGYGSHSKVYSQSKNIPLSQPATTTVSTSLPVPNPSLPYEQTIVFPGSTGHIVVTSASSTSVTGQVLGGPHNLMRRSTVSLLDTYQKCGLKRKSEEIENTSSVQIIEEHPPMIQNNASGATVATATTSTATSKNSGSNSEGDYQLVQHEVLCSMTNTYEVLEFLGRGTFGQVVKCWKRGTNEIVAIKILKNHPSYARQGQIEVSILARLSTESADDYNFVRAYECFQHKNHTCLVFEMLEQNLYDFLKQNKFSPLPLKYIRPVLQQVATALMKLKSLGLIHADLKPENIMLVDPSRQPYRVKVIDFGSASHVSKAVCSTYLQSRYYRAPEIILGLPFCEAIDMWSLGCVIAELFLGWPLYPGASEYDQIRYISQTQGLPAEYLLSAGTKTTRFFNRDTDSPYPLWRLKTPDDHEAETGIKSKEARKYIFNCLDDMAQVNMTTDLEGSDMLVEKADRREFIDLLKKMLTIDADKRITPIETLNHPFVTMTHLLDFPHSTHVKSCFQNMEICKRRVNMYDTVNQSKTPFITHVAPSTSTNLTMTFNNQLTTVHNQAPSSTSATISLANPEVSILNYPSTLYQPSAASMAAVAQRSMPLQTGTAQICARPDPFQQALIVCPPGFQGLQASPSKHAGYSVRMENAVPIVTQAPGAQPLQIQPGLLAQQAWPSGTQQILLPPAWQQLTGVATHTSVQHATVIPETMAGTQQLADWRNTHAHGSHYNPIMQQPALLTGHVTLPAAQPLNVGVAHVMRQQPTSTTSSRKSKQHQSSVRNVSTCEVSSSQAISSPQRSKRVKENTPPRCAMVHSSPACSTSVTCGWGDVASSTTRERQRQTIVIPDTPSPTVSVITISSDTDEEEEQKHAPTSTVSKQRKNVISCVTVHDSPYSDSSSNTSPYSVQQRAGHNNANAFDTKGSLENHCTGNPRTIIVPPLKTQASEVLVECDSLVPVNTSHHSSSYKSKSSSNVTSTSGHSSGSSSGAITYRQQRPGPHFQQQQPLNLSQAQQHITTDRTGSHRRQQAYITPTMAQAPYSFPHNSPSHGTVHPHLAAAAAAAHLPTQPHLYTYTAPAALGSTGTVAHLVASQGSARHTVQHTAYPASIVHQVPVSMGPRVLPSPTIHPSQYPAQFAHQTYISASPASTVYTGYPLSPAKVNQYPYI
Proto-oncogene tyrosine-protein kinase Src (Homo sapiens), sequence (P12931 2-536 limits assumed): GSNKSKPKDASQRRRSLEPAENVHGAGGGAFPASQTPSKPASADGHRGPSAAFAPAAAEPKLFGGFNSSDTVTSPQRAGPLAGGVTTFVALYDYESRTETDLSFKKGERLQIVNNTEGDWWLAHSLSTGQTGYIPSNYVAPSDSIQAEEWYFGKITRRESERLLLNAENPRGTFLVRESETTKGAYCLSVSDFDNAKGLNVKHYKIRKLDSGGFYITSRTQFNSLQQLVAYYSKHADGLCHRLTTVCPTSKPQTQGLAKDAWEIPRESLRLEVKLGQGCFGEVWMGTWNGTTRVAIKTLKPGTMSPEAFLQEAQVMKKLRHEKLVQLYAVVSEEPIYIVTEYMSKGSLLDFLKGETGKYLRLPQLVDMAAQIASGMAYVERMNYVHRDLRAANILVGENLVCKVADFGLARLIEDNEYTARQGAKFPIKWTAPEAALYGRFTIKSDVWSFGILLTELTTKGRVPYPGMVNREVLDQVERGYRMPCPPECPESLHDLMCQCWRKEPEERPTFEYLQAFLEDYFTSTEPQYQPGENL
3-phosphoinositide-dependent protein kinase 1 (Homo sapiens), sequence (O15530 whole entry, looked up): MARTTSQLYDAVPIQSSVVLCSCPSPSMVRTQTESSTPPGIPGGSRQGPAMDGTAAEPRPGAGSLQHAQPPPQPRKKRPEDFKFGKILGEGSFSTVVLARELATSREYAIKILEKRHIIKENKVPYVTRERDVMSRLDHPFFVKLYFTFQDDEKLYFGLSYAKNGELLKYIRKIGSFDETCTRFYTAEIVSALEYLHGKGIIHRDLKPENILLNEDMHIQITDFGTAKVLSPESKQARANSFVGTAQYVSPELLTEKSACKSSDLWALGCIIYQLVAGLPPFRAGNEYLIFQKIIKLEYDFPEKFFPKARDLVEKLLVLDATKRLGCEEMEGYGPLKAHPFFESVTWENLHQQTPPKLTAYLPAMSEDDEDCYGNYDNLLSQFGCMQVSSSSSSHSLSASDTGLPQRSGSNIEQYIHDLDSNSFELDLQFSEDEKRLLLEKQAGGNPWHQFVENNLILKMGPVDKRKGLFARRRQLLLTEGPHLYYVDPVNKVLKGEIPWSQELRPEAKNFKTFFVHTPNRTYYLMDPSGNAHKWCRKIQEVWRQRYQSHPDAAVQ
Insulin-like growth factor 1 receptor (Homo sapiens), sequence (P08069 31-736 limits assumed): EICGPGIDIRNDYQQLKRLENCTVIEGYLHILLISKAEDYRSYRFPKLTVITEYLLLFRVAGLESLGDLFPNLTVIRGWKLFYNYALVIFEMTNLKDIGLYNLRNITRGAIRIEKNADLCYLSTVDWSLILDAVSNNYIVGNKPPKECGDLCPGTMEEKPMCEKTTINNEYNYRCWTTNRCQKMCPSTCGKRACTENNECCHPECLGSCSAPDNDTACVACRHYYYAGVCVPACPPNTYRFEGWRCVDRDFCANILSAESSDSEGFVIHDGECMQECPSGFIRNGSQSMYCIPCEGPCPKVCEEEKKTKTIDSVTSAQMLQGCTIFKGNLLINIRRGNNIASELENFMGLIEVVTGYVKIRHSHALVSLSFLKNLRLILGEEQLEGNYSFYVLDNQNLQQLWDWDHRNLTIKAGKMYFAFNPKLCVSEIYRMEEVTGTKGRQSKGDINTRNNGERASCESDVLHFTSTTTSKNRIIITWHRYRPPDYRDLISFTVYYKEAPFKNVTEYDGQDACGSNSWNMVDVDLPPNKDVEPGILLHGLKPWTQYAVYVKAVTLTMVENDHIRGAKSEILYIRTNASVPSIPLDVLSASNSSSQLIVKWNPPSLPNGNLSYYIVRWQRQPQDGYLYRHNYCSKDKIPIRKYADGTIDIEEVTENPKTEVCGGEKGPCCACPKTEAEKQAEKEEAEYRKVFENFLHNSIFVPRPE
Insulin-like growth factor 1 receptor (Homo sapiens), sequence (P08069 741-1367 limits assumed): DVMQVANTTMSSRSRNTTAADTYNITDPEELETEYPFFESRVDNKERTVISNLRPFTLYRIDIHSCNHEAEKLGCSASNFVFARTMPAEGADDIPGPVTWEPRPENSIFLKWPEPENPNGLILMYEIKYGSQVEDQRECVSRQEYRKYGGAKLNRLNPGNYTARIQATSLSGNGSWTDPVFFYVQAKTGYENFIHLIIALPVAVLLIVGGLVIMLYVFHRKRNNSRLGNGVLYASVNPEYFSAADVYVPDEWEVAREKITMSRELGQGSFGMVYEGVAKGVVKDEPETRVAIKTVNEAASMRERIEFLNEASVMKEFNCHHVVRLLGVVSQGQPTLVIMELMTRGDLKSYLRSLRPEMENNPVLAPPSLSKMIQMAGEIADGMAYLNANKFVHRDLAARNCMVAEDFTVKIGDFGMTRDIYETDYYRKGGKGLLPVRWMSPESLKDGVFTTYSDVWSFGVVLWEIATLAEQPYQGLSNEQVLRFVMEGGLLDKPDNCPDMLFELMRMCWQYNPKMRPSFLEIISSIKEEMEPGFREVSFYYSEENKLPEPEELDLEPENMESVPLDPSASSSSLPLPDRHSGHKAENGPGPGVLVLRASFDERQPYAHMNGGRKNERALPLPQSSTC
Mitogen-activated protein kinase 1 (Homo sapiens), sequence (P28482 whole entry): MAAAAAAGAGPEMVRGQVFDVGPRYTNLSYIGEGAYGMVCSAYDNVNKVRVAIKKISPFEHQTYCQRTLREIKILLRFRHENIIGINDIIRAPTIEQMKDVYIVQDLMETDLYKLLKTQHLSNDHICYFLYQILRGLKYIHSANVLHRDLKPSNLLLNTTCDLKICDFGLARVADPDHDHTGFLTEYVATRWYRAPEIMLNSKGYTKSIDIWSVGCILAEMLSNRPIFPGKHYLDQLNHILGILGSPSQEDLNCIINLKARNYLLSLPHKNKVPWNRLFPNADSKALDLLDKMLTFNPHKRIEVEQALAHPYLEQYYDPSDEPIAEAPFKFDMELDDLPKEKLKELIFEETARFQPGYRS
Fibroblast growth factor receptor 1 (Homo sapiens), sequence (P11362 22-822 limits assumed): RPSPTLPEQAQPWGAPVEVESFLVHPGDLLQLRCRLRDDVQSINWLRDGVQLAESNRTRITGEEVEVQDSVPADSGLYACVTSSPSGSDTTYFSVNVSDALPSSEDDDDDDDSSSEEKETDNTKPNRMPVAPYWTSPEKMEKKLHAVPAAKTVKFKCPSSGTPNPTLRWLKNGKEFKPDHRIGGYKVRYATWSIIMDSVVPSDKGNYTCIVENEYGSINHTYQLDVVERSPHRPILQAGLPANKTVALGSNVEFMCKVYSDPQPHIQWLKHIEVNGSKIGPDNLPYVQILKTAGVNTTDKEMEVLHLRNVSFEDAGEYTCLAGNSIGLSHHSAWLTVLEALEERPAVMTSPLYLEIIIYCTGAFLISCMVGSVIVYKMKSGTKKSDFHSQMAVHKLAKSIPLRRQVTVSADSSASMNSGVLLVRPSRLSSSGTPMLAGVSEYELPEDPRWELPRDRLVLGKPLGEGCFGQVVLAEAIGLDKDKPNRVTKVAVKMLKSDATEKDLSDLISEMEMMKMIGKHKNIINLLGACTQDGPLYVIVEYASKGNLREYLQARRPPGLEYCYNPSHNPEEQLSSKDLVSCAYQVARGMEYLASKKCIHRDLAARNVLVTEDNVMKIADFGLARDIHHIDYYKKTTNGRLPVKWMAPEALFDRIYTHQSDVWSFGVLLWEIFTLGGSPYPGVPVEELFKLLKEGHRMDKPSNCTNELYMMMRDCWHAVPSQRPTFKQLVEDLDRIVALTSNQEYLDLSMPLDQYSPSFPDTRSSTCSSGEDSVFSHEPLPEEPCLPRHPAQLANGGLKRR

Structure (SMILES) | IC50 [1] | inhibition [2] | inhibition [3] | inhibition [4] | inhibition [5] | inhibition [6] | inhibition [7] | inhibition [8] | inhibition [9] | inhibition [10] | inhibition [11] | inhibition [12] | inhibition [13] | inhibition [14] | inhibition [15] | inhibition [16] | inhibition [17] | inhibition [18] | metabolised at 40 min [19]
Cc1n[nH]c2ccnc(Nc3ccccc3F)c12 | 150 nM | 56% | 69% | 62% | 23% | 66% | 44% | 43% | 50% | 61% | 79% | 80% | 77% | 81% | 55% | 23% | 11% | 25% | –
CC(C)n1cc(-c2n[nH]c3ccnc(OC4CCOCC4)c23)cn1 | 11 nM | – | – | – | – | – | – | – | – | – | – | – | – | – | – | – | – | – | 21%
c1cc(-c2n[nH]c3ccnc(OC4CCOCC4)c23)cc(N2CCOCC2)n1 | 12 nM | – | – | – | – | – | – | – | – | – | – | – | – | – | – | – | – | – | 43%
Cc1n[nH]c2ccnc(NC3CCCCC3)c12 | 390 nM | 29% | 41% | 79% | 13% | 69% | 40% | 55% | 38% | 59% | 86% | 80% | 29% | 88% | 32% | 0% | 3% | 13% | 7%
Cc1n[nH]c2ccnc(Nc3ccc4ncsc4c3)c12 | 130 to 380 nM | – | – | – | – | – | – | 77% | – | 84% | 78% | – | 24% | – | 56% | – | 10% | – | –
Cc1n[nH]c2ccnc(OC3CCCCC3)c12 | 67 nM | 82% | 73% | 92% | 41% | 84% | 85% | 92% | 56% | 84% | 86% | 88% | 66% | 98% | 86% | 47% | 7% | 34% | 25%
